Source: ChEMBL document CHEMBL2157880, “Synthesis, antimycobacterial and antibacterial activity of ciprofloxacin derivatives containing a N-substituted benzyl moiety” (2012)
Values after ≈ are worked out from the molar mass of the structure shown.

Tests used:
Assay type in all cases: functional
[1] = system: Mycobacterium tuberculosis; experiment: Antimycobacterial activity against Mycobacterium tuberculosis H37Rv ATCC 27294 by microplate alamar blue assay
Method in brief: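 Microplate Alamar Blue fluorescence assay on strain H37Rv ATCC 27294. MIC was the lowest concentration cutting fluorescence by ≥90% against the mean of replicate bacterium-only controls.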

Staphylococcus aureus [2] = experiment: Antibacterial activity against Staphylococcus aureus ATCC 2592 after 18 to 24 hrs by NCCLS method
Method in brief: (§1)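 Standard NCCLS (M100-S11) MIC testing against Gram-positive and Gram-negative strains. Plates were incubated at 35 °C for 18–24 h. The MIC was read as the lowest concentration giving complete inhibition of visible bacterial growth.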

Staphylococcus aureus [3] = experiment: Antibacterial activity against methicillin-sensitive Staphylococcus aureus 10-11 after 18 to 24 hrs by NCCLS method; method in brief: as §1
Staphylococcus aureus [4] = experiment: Antibacterial activity against methicillin-sensitive Staphylococcus aureus 10-13 after 18 to 24 hrs by NCCLS method; method in brief: as §1
Staphylococcus aureus [5] = experiment: Antibacterial activity against methicillin-sensitive Staphylococcus aureus 10-14 after 18 to 24 hrs by NCCLS method; method in brief: as §1
Staphylococcus aureus [6] = experiment: Antibacterial activity against methicillin-resistant Staphylococcus aureus 10-11 after 18 to 24 hrs by NCCLS method
Method in brief: (§2)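 Incubated at 35 °C for 18–24 h under NCCLS (M100-S11) standards. MIC was read as the lowest concentration giving complete inhibition of visible bacterial growth.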

Staphylococcus aureus [7] = experiment: Antibacterial activity against methicillin-resistant Staphylococcus aureus 10-13 after 18 to 24 hrs by NCCLS method; method in brief: as §2
Staphylococcus aureus [8] = experiment: Antibacterial activity against methicillin-resistant Staphylococcus aureus 10-15 after 18 to 24 hrs by NCCLS method; method in brief: as §2
[9] = system: Staphylococcus epidermidis; experiment: Antibacterial activity against methicillin-sensitive Staphylococcus epidermidis 10-11 after 18 to 24 hrs by NCCLS method; method in brief: as §1
[10] = system: Staphylococcus epidermidis; experiment: Antibacterial activity against methicillin-sensitive Staphylococcus epidermidis 10-15 after 18 to 24 hrs by NCCLS method; method in brief: as §2
[11] = system: Staphylococcus epidermidis; experiment: Antibacterial activity against methicillin-resistant Staphylococcus epidermidis 10-10 after 18 to 24 hrs by NCCLS method; method in brief: as §2
[12] = system: Staphylococcus epidermidis; experiment: Antibacterial activity against methicillin-resistant Staphylococcus epidermidis 10-13 after 18 to 24 hrs by NCCLS method; method in brief: as §2
Enterococcus faecalis [13] = experiment: Antibacterial activity against Enterococcus faecalis 10-5 after 18 to 24 hrs by NCCLS method; method in brief: as §1
Enterococcus faecalis [14] = experiment: Antibacterial activity against Enterococcus faecalis 10-6 after 18 to 24 hrs by NCCLS method; method in brief: as §1
Enterococcus faecalis [15] = experiment: Antibacterial activity against Enterococcus faecalis 10-7 after 18 to 24 hrs by NCCLS method; method in brief: as §1
Enterococcus faecium [16] = experiment: Antibacterial activity against Enterococcus faecium 10-6 after 18 to 24 hrs by NCCLS method; method in brief: as §1
Enterococcus faecium [17] = experiment: Antibacterial activity against Enterococcus faecium 10-9 after 18 to 24 hrs by NCCLS method; method in brief: as §1
Streptococcus pneumoniae [18] = experiment: Antibacterial activity against Streptococcus pneumoniae 10-1 after 18 to 24 hrs by NCCLS method; method in brief: as §1
Streptococcus pneumoniae [19] = experiment: Antibacterial activity against Streptococcus pneumoniae 10-6 after 18 to 24 hrs by NCCLS method; method in brief: as §1
Escherichia coli [20] = experiment: Antibacterial activity against Escherichia coli ATCC 25922 after 18 to 24 hrs by NCCLS method; method in brief: as §1
Escherichia coli [21] = experiment: Antibacterial activity against Escherichia coli 10-1 after 18 to 24 hrs by NCCLS method; method in brief: as §1
Escherichia coli [22] = experiment: Antibacterial activity against Escherichia coli 10-2 after 18 to 24 hrs by NCCLS method; method in brief: as §1
Escherichia coli [23] = experiment: Antibacterial activity against Escherichia coli 10-3 after 18 to 24 hrs by NCCLS method; method in brief: as §1
Escherichia coli [24] = experiment: Antibacterial activity against extended spectrum beta-lactamases producing Escherichia coli 10-2 after 18 to 24 hrs by NCCLS method; method in brief: as §1
Escherichia coli [25] = experiment: Antibacterial activity against extended spectrum beta-lactamases producing Escherichia coli 10-3 after 18 to 24 hrs by NCCLS method; method in brief: as §1
Escherichia coli [26] = experiment: Antibacterial activity against extended spectrum beta-lactamases producing Escherichia coli 10-4 after 18 to 24 hrs by NCCLS method; method in brief: as §1
Klebsiella pneumoniae [27] = experiment: Antibacterial activity against Klebsiella pneumoniae 10-2 after 18 to 24 hrs by NCCLS method; method in brief: as §1
Klebsiella pneumoniae [28] = experiment: Antibacterial activity against Klebsiella pneumoniae 10-3 after 18 to 24 hrs by NCCLS method; method in brief: as §1
Klebsiella pneumoniae [29] = experiment: Antibacterial activity against Klebsiella pneumoniae 10-4 after 18 to 24 hrs by NCCLS method; method in brief: as §1
Klebsiella pneumoniae [30] = experiment: Antibacterial activity against extended spectrum beta-lactamases producing Klebsiella pneumoniae 10-1 after 18 to 24 hrs by NCCLS method; method in brief: as §1
Klebsiella pneumoniae [31] = experiment: Antibacterial activity against extended spectrum beta-lactamases producing Klebsiella pneumoniae 10-2 after 18 to 24 hrs by NCCLS method; method in brief: as §1
Klebsiella pneumoniae [32] = experiment: Antibacterial activity against extended spectrum beta-lactamases producing Klebsiella pneumoniae 10-3 after 18 to 24 hrs by NCCLS method; method in brief: as §1
Pseudomonas aeruginosa [33] = experiment: Antibacterial activity against Pseudomonas aeruginosa 10-5 after 18 to 24 hrs by NCCLS method; method in brief: as §1
Pseudomonas aeruginosa [34] = experiment: Antibacterial activity against Pseudomonas aeruginosa 10-9 after 18 to 24 hrs by NCCLS method; method in brief: as §1
Pseudomonas aeruginosa [35] = experiment: Antibacterial activity against Pseudomonas aeruginosa 10-12 after 18 to 24 hrs by NCCLS method; method in brief: as §1
Pseudomonas aeruginosa [36] = experiment: Antibacterial activity against Pseudomonas aeruginosa 10-15 after 18 to 24 hrs by NCCLS method; method in brief: as §1
Pseudomonas aeruginosa [37] = experiment: Antibacterial activity against Pseudomonas aeruginosa 10-18 after 18 to 24 hrs by NCCLS method; method in brief: as §1
Pseudomonas aeruginosa [38] = experiment: Antibacterial activity against Pseudomonas aeruginosa 10-20 after 18 to 24 hrs by NCCLS method; method in brief: as §1

SMILES | MIC [1] [µg/mL] | MIC (Staphylococcus aureus [2]) [µg/mL] | MIC (Staphylococcus aureus [3]) [µg/mL] | MIC (Staphylococcus aureus [4]) [µg/mL] | MIC (Staphylococcus aureus [5]) [µg/mL] | MIC (Staphylococcus aureus [6]) [µg/mL] | MIC (Staphylococcus aureus [7]) [µg/mL] | MIC (Staphylococcus aureus [8]) [µg/mL] | MIC [9] [µg/mL] | MIC [10] [µg/mL] | MIC [11] [µg/mL] | MIC [12] [µg/mL] | MIC (Enterococcus faecalis [13]) [µg/mL] | MIC (Enterococcus faecalis [14]) [µg/mL] | MIC (Enterococcus faecalis [15]) [µg/mL] | MIC (Enterococcus faecium [16]) [µg/mL] | MIC (Enterococcus faecium [17]) [µg/mL] | MIC (Streptococcus pneumoniae [18]) [µg/mL] | MIC (Streptococcus pneumoniae [19]) [µg/mL] | MIC (Escherichia coli [20]) [µg/mL] | also measured
O=C(O)c1cn(C2CC2)c2cc(N3CCN(Cc4ccc5c(c4)OCO5)CC3)c(F)cc2c1=O | 2 (≈ 4.3 µM) | 0.25 (≈ 0.537 µM) | 0.5 (≈ 1.07 µM) | 1 (≈ 2.15 µM) | 1 (≈ 2.15 µM) | 32 (≈ 68.7 µM) | 64 (≈ 137 µM) | 16 (≈ 34.4 µM) | 2 (≈ 4.3 µM) | 16 (≈ 34.4 µM) | 16 (≈ 34.4 µM) | 16 (≈ 34.4 µM) | 16 (≈ 34.4 µM) | 32 (≈ 68.7 µM) | 16 (≈ 34.4 µM) | 8 (≈ 17.2 µM) | 8 (≈ 17.2 µM) | 8 (≈ 17.2 µM) | 16 (≈ 34.4 µM) | 0.25 (≈ 0.537 µM) | MIC (Escherichia coli [21]): > 128 µg/mL; MIC (Escherichia coli [22]): 16 µg/mL (≈ 34.4 µM); MIC (Escherichia coli [23]): 16 µg/mL (≈ 34.4 µM); MIC (Escherichia coli [24]): > 128 µg/mL; MIC (Escherichia coli [25]): > 128 µg/mL; MIC (Escherichia coli [26]): 16 µg/mL (≈ 34.4 µM); MIC (Klebsiella pneumoniae [27]): 64 µg/mL (≈ 137 µM); MIC (Klebsiella pneumoniae [28]): 8 µg/mL (≈ 17.2 µM); MIC (Klebsiella pneumoniae [29]): > 128 µg/mL; MIC (Klebsiella pneumoniae [30]): > 128 µg/mL; MIC (Klebsiella pneumoniae [31]): > 128 µg/mL; MIC (Klebsiella pneumoniae [32]): > 128 µg/mL; MIC (Pseudomonas aeruginosa [33]): 16 µg/mL (≈ 34.4 µM); MIC (Pseudomonas aeruginosa [34]): 16 µg/mL (≈ 34.4 µM); MIC (Pseudomonas aeruginosa [35]): 32 µg/mL (≈ 68.7 µM); MIC (Pseudomonas aeruginosa [36]): 16 µg/mL (≈ 34.4 µM); MIC (Pseudomonas aeruginosa [37]): 8 µg/mL (≈ 17.2 µM); MIC (Pseudomonas aeruginosa [38]): 16 µg/mL (≈ 34.4 µM)
O=C(O)c1cn(C2CC2)c2cc(N3CCN(Cc4ccc(OCc5ccccc5)cc4)CC3)c(F)cc2c1=O | 32 (≈ 60.7 µM) | 4 (≈ 7.58 µM) | 0.25 (≈ 0.474 µM) | 0.5 (≈ 0.948 µM) | 0.5 (≈ 0.948 µM) | 32 (≈ 60.7 µM) | 128 (≈ 243 µM) | 128 (≈ 243 µM) | 1 (≈ 1.9 µM) | 32 (≈ 60.7 µM) | 16 (≈ 30.3 µM) | 32 (≈ 60.7 µM) | 8 (≈ 15.2 µM) | 64 (≈ 121 µM) | 32 (≈ 60.7 µM) | 8 (≈ 15.2 µM) | 32 (≈ 60.7 µM) | 8 (≈ 15.2 µM) | 32 (≈ 60.7 µM) | 1 (≈ 1.9 µM) | MIC (Escherichia coli [21]): > 128 µg/mL; MIC (Escherichia coli [22]): 32 µg/mL (≈ 60.7 µM); MIC (Escherichia coli [23]): > 128 µg/mL; MIC (Escherichia coli [24]): > 128 µg/mL; MIC (Escherichia coli [25]): > 128 µg/mL; MIC (Escherichia coli [26]): > 128 µg/mL; MIC (Klebsiella pneumoniae [27]): > 128 µg/mL; MIC (Klebsiella pneumoniae [28]): 32 µg/mL (≈ 60.7 µM); MIC (Klebsiella pneumoniae [29]): > 128 µg/mL; MIC (Klebsiella pneumoniae [30]): > 128 µg/mL; MIC (Klebsiella pneumoniae [31]): > 128 µg/mL; MIC (Klebsiella pneumoniae [32]): > 128 µg/mL; MIC (Pseudomonas aeruginosa [33]): 16 µg/mL (≈ 30.3 µM); MIC (Pseudomonas aeruginosa [34]): 32 µg/mL (≈ 60.7 µM); MIC (Pseudomonas aeruginosa [35]): 32 µg/mL (≈ 60.7 µM); MIC (Pseudomonas aeruginosa [36]): 128 µg/mL (≈ 243 µM); MIC (Pseudomonas aeruginosa [37]): 64 µg/mL (≈ 121 µM); MIC (Pseudomonas aeruginosa [38]): 32 µg/mL (≈ 60.7 µM)
